The target of one experiment is T1, BCRP (Homo sapiens, UniProt Q9UNQ0).
T1 sequence (Q9UNQ0 1-655): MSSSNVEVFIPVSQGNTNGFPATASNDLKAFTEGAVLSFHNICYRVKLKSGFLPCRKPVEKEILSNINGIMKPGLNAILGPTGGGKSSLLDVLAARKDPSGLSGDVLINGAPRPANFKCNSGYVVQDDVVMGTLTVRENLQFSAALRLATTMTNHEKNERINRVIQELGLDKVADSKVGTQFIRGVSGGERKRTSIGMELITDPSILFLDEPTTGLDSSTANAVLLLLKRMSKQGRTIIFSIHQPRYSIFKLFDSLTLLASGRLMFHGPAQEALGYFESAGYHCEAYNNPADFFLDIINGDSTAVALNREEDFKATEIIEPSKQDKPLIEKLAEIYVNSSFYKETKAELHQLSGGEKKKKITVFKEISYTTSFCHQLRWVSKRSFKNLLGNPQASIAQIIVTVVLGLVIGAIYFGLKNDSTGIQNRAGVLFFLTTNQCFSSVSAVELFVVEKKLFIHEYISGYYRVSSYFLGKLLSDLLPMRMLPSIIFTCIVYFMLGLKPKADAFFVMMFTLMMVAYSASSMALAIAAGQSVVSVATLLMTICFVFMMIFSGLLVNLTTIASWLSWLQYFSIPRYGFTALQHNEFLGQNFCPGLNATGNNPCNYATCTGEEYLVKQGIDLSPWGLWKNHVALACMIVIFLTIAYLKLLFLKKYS
The class given is biochemical.

The next experiment has as its target T2, OATP1B1 (Homo sapiens, UniProt Q9Y6L6).
T2 sequence (Q9Y6L6 1-691): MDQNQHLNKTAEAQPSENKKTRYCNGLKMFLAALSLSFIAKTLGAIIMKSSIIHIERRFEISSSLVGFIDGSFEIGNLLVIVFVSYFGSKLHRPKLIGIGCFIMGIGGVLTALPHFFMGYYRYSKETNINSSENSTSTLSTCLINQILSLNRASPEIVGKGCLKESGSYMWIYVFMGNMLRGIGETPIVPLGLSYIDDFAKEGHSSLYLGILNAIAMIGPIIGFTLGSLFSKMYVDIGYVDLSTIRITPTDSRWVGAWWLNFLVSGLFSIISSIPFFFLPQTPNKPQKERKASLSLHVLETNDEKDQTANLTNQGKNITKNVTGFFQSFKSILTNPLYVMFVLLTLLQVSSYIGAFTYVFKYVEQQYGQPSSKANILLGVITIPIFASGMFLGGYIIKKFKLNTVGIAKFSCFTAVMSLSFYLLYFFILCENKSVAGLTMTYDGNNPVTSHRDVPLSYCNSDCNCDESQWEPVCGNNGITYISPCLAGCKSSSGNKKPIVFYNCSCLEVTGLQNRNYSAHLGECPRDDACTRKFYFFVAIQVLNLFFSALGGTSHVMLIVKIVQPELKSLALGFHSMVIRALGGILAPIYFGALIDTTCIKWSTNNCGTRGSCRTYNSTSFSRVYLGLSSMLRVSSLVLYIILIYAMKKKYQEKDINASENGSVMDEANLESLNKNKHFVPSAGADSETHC
The class given is cell-based. An outline of the steps: (§1)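 HEK293 lines overexpressing the named transporter were grown in DMEM with 10% FBS, 1% penicillin/streptomycin and line-specific selection antibiotics, at 37°C, humidified, 5% CO₂. Cell-based uptake assays measured inhibition of transporter activity.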

The next experiment has as its target T3, OATP1B3 (Homo sapiens, UniProt Q9NPD5).
T3 sequence (Q9NPD5 1-702): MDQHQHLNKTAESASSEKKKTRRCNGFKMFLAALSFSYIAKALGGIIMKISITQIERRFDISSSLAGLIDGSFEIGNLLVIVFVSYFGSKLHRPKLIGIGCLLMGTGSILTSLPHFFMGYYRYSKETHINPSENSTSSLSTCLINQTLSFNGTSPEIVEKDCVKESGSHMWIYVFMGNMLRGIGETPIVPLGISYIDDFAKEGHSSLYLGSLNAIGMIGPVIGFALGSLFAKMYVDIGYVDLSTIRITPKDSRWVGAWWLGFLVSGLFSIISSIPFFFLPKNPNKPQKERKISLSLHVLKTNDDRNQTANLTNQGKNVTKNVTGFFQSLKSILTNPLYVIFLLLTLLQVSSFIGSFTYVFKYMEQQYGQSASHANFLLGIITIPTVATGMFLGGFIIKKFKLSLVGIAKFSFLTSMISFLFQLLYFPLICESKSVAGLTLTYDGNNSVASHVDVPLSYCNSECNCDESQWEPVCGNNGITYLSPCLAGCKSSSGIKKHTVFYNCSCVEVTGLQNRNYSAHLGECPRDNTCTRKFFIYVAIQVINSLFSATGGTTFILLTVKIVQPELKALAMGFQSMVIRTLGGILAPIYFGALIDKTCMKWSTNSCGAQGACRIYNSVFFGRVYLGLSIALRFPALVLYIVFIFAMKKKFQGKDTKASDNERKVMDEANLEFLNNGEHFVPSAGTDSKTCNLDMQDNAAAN
The class given is cell-based. An outline of the steps:
as §1

For the next experiment, the target named is T4, RFVT1 (Homo sapiens, UniProt Q9NWF4).
T4 sequence (Q9NWF4 1-448): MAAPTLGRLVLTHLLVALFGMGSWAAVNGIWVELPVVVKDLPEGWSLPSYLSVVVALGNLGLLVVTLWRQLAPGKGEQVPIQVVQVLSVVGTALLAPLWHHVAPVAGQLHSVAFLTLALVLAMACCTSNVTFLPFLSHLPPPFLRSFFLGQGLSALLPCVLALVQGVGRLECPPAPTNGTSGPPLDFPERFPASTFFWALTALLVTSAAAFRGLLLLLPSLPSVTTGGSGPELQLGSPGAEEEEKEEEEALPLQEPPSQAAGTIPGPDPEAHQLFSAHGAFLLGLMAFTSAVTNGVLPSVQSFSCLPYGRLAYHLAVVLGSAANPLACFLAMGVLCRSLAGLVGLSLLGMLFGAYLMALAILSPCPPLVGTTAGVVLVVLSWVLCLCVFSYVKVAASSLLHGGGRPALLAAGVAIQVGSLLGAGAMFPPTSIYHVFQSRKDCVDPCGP
The class given is cell-based. An outline of the steps: as §1

The next experiment concerns the target T5, RFVT2 (Homo sapiens, UniProt Q9HAB3).
T5 sequence (Q9HAB3 1-445): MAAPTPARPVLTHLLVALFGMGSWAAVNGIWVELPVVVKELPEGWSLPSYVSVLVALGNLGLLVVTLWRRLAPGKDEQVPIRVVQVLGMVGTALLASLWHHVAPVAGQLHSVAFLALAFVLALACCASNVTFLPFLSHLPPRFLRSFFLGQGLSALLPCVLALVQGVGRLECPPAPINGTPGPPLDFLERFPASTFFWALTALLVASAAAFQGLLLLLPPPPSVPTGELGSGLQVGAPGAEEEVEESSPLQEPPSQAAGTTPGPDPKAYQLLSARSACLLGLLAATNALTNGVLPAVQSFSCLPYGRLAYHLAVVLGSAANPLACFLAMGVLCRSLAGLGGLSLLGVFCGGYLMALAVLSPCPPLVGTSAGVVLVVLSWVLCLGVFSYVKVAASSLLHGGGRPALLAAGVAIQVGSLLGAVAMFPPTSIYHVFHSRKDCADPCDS
The class given is cell-based. An outline of the steps: as §1

In another experiment the target is T6, RFVT3 (Homo sapiens, UniProt Q9NQ40).
T6 sequence (Q9NQ40 1-469): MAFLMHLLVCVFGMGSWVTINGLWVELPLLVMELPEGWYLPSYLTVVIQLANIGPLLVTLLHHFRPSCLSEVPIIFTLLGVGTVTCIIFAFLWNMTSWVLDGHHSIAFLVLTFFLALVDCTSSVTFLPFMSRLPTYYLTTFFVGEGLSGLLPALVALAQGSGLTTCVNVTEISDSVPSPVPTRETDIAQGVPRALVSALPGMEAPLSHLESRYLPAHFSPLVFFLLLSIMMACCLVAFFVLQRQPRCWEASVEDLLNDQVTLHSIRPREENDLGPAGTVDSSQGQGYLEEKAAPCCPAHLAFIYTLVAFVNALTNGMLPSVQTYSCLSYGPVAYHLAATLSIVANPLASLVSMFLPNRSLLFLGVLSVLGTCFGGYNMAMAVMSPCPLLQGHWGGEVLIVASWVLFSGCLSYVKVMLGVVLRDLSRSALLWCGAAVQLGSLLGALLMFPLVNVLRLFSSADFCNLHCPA
Format: cell-based. An outline of the steps: as §1

The next experiment has as its system hepatic BCRP. Particulars: intravenous ceftriaxone as model; cited from earlier work.

As for `CC1=NN(c2ccc(C)c(C)c2)C(=O)/C1=N\Nc1cccc(-c2cccc(C(=O)O)c2)c1O` [Eltrombopag], the IC50 against BCRP was determined as 4.9 ± 0.6 µM; at OATP1B1 it was 1.4 ± 1.2 µM; against OATP1B3, 4 ± 3.1 µM; against RFVT1, 44.7 ± 18.3 µM; at RFVT2, 28.2 ± 15.7 µM; on RFVT3 it was 26.3 ± 34 µM. For the same compound, in the experiment with hepatic BCRP, the “Inhibition of hepatic BCRP” value was “does not inhibit”.

As usually defined, the IC50 is the midpoint of a concentration-inhibition curve. A high value points to weaker potency.

The record behind these values is article PMC12166265 (Clinical Pharmacology and Therapeutics, 2025).
